Data taken from article PMC3240942 (Molecular cell, 2011).
Where no end group is shown, it is not given here.

Experiments:
Sirt1 [1] = molecular target: T1, Sirt1 (Mus musculus, UniProt Q923E4); assay: Sirt1 deacetylase activity against Ac-p53, peptide added in trans; format: biochemical; details: Figure S2G
T1 sequence (Q923E4 1-737): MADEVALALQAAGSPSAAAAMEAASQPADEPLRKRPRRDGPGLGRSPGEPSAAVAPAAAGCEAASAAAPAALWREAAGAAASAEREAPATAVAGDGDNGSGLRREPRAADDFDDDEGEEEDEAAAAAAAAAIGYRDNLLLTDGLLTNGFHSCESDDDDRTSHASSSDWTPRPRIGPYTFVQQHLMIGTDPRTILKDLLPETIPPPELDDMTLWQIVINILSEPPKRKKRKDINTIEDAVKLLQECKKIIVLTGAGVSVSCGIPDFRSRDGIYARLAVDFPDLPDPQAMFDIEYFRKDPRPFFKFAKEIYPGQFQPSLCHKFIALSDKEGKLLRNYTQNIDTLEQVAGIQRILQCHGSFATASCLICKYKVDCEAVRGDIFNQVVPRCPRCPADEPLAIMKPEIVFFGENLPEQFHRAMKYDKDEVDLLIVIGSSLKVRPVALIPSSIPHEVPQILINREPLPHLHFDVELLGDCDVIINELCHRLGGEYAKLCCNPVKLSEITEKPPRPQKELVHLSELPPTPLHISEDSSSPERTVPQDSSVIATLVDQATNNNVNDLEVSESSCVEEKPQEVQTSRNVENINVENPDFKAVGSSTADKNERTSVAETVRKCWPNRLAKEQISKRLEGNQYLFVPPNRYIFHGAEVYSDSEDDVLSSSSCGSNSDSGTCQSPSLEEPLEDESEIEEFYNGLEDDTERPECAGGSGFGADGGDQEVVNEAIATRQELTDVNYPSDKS

Sirt6 = assay: Fluorometric Sirt6 deacetylase assay; format: biochemical; details: 150 μM peptide, CycLex SIRT6 fluorometric kit; N=4
Procedure, shortened: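 His-tagged Sirt6 was assayed with the CycLex SIRT6 fluorometric kit. Kit buffer was replaced by 50 mM HEPES pH 7.0, 1 mM DTT, 10 mM MgCl2, 200 mM NaCl plus protease/phosphatase inhibitors. WT or GPDR-mutant ESA peptide (150 μM) or no peptide was present. N=4; mean ± s.e.m.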

Sirt1 [2] = molecular target: T1, Sirt1; assay: Lineweaver-Burk kinetics of Sirt1; format: biochemical; details: against both Ac-H4 and NAD+; Lineweaver-Burk plot
Procedure, shortened: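 His-Sirt1 (2 μg) was pre-incubated 5 min at room temperature in HEPES pH 7.0 buffer with mutant ESA peptide at 0, 60, 120 or 240 μM. Ac-K16 H4 fluorogenic dipeptide was varied at 500 μM NAD+, or NAD+ was varied at 100 μM substrate. Reactions ran 25 min at 37 °C and were stopped with nicotinamide developer; ex 355/em 460 nm, no-NAD+ blank subtracted. Triplicates. Kis/Kii came from a double-reciprocal noncompetitive model fit, Km from the same analysis, kcat from a Michaelis–Menten fit.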

deacetylase core [3] = assay: Pull-down of deacetylase core with immobilized GPDR-ESA peptide; format: binding, mouse; details: streptavidin pull-down, Figure S2E top
Procedure, shortened: (§1)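 Biotinylated peptide (mutant ESA or acetyl-H4) was bound to streptavidin agarose for 1 h at room temperature, washed, and held in PBS/1% Triton X-100. Beads (30 μl) took 2 μg GST-fused or His-tagged protein for 2 h at room temperature. Beads were washed with PBS/1% Triton/200 mM NaCl and eluted in β-ME SDS buffer at 95 °C for 10 min. Blots ran on 4–12% SDS-PAGE; biotin-only beads were the control.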

[4] = test system: ESA-deacetylase core interaction; assay: Competition of the ESA-deacetylase core interaction; format: binding, mouse; details: competing GPDR-ESA peptide (Figure S2E) or 2 μg GST-LZ (N=5)
Procedure, shortened: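 Biotinylated ESA peptide (100 μl at 300 nmole/ml) bound to 1 ml streptavidin agarose for 1 hr at room temperature, washed with PBS, and resuspended in PBS/1% Triton X-100 with protease inhibitors. 30 μl beads incubated 2 hrs at room temperature with deacetylase core and competitor. Biotin-only beads as negative control. Bound core quantified by immunoblot, N=5, mean ± s.e.m.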

Sirt1 [5] = molecular target: T1, Sirt1; assay: Sirt1 deacetylase activity in presence of GST-LZ; format: biochemical; details: compared to GST alone, Figure S3B
deacetylase core [6] = assay: GST pull-down of deacetylase core with GST-LZ or GST-ESA; format: binding, mouse; details: GST pull-down, GST-LZ vs GST-ESA
Procedure, shortened: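 His-tagged deacetylase core (a.a. 184-510) incubated with GST, GST-ESA or GST-LZ (DBC1 LZ, a.a. 243-264), 2 μg of each. Unbound protein washed off on micro-spin columns with PBS/1% Triton X-100/200 mM NaCl. Elution in SDS buffer with β-ME at 95 °C for 10 min; 4–12% gradient SDS-PAGE and Western blot for bound core and GST fusions.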

[7] = test system: Lys 382 acetylated-p53 (Ac-p53); assay: Deacetylation of Lys 382 acetylated-p53 by recombinant WT/mutant Sirt1; format: biochemical, mouse Sirt1; details: recombinant Sirt1 2 μg, acetylated GST-p53 0.2 μg, 0.5 mM NAD+, pH 7.0, 37 °C; immunoblot
Procedure, shortened: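 Recombinant His-tagged WT or C-terminally truncated/point-mutant mouse Sirt1 (2 μg) incubated with acetylated GST-p53 (0.2 μg) and 0.5 mM NAD+ in 50 mM HEPES pH 7.0, 1 mM DTT, 10 mM MgCl2, 200 mM NaCl plus protease/phosphatase inhibitors. Reactions ran at 37 °C for indicated times and were stopped with SDS sample buffer. Read-out: immunoblot with acetyl-K382 p53 antibody; loading checked by Coomassie, Ponceau S or Western blot.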

[3H]Ac-histone H4 = [3H]Ac-histone H4 deacetylation, O-[3H]acetyl-ADP-ribose scintillation counting; format: biochemical; details: [3H]Ac-histone H4 substrate; N=4; "almost"
Procedure, shortened: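 WT or mutant recombinant Sirt1 (including ΔESA, G644P, D650R, G644P/D650R) was reacted with [3H]acetyl-histone H4. Activity was quantified by scintillation counting of released O-[3H]acetyl-ADP-ribose. N=4; mean ± s.e.m.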

[8] = molecular target: T2, Sirt1 deacetylase core (Core, a.a. 184-510) (mouse, UniProt Q923E4 184-510); assay: pull-down
T2 sequence (looked up): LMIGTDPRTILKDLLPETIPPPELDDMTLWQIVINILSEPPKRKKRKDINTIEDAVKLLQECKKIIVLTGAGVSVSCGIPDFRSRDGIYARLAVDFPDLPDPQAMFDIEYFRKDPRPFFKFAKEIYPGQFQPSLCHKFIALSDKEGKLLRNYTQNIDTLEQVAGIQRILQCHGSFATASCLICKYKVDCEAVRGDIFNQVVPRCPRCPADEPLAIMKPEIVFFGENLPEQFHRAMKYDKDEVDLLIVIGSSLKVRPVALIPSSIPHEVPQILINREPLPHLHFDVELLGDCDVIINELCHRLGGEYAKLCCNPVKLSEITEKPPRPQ

native Ac-histone H3 = assay: Deacetylation of native Ac-histone H3 by recombinant Sirt1; format: biochemical
p53 = assay: Deacetylation of p53 in transfected H1299 cells; format: cell-based; details: co-transfected with p53
Procedure, shortened: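 H1299 cells were transiently co-transfected with a p53 vector and a WT or ΔESA Sirt1 vector; empty vector was the negative control. Acetylated p53 was detected by immunoblot with an acetyl-K382-specific antibody.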

[9] = test system: p53 target genes p21, PUMA and Bim; assay: Expression of p53 target genes in H1299 cells; format: cell-based; details: co-expressed p53
Procedure, shortened: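 H1299 cells transiently co-transfected with a p53 expression vector and a WT or ΔESA Sirt1 expression vector; empty vector as control. Levels of the p53-activated genes p21, PUMA and Bim were then visualized.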

Flag-p65 (NF-κB) = assay: Co-immunoprecipitation of Sirt1 with Flag-p65 in Hela cells; format: cell-based; details: V5-tagged Sirt1
Procedure, shortened: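 Transient co-transfection of HeLa cells with Flag-NF-κB p65 plus V5-tagged full-length or ΔESA Sirt1. p65 was pulled down with anti-Flag, and bound Sirt1 was detected by anti-V5 immunoblot alongside input levels.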

GST-Ac-p53 = assay: Pull-down of Sirt1 / core fragments with GST-Ac-p53; format: binding; details: in vitro pull-down
Procedure, shortened: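 In vitro pull-downs with GST-Ac-p53 or GST alone as negative control. Recombinant Flag-tagged full-length or ΔESA (a.a. 631-655 deleted) Sirt1 pulled down with anti-Flag, bound GST-Ac-p53 detected by GST immunoblot, and Sirt1 shown by Coomassie. Alternatively, core (a.a. 184-510) or Core-ESA with GST-Ac-p53 (2 μg each) in GST pull-down, bound core detected by Sirt1 immunoblot.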

Ac-H3 = assay: Interaction of Sirt1 with Ac-H3 purified from Hela cells; format: binding; details: Figure S3A
Ac-H4 = assay: Interaction of Sirt1 with Ac-H4 purified from Hela cells; format: binding; details: Figure S3A
[10] = Pull-down of GST fusion proteins with immobilized GPDR-ESA peptide; format: binding; details: Figure S2F
Procedure, shortened: as §1

In the case of “GPDR-ESA peptide: ESA peptide containing a mutation of two residues, G644P and D650R (GPDR) (QYLFVPPNRYIFHPAEVYSRSEDDV; also: biotinylated, position not given here)”, the “inhibition of Sirt1 activity against Ac-p53” value (Sirt1 [1]) is reported as “also inhibited Sirt1 activity against Ac-p53”, the “effect on Sirt6 activity” value (Sirt6) is reported as “had no effect on Sirt6 activity” and the mode of inhibition (Sirt1 [2]) is reported as “noncompetitive inhibitor”. For the same molecule, the “binding to deacetylase core” value (deacetylase core [3]) was “also bound to the deacetylase core” and the “inhibition of ESA-deacetylase core interaction” value [4] was “ESA-deacetylase core interaction was inhibited”.

For “GST-LZ: LZ domain of DBC1 (a.a. 243-264) fused to GST (LQRRYRSLLVPSDFLSVHLSWL; also: fused to GST, end not given here)”, the “inhibition of ESA-deacetylase core interaction” value [4] was “prevented the ESA-deacetylase core interaction”, the “reduction of Sirt1 deacetylase activity” value (Sirt1 [5]) was “significantly reduced Sirt1 deacetylase activity” and the “relative strength of interaction with deacetylase core” value (deacetylase core [6]) was “stronger than the ESA-deacetylase core interaction”.

For “GPDR: Sirt1 with a double mutation G644P and D650R”, the “deacetylase activity against Ac-p53” value [7] was “very little deacetylase activity” and the “fold reduction of Sirt1 activity” value ([3H]Ac-histone H4) was about 10 fold.

B1: GST-ESA (ESA fused to GST) (domain or fragment, mouse, UniProt Q923E4 631-655, looked up)
chain: QYLFVPPNRYIFHGAEVYSDSEDDV
B1: binds [8].

B2: ΔESA Sirt1: Sirt1 with the 25 a.a. ESA region (a.a. 631-655) deleted (protein)
chain: MADEVALALQAAGSPSAAAAMEAASQPADEPLRKRPRRDGPGLGRSPGEPSAAVAPAAAGCEAASAAAPAALWREAAGAAASAEREAPATAVAGDGDNGSGLRREPRAADDFDDDEGEEEDEAAAAAAAAAIGYRDNLLLTDGLLTNGFHSCESDDDDRTSHASSSDWTPRPRIGPYTFVQQHLMIGTDPRTILKDLLPETIPPPELDDMTLWQIVINILSEPPKRKKRKDINTIEDAVKLLQECKKIIVLTGAGVSVSCGIPDFRSRDGIYARLAVDFPDLPDPQAMFDIEYFRKDPRPFFKFAKEIYPGQFQPSLCHKFIALSDKEGKLLRNYTQNIDTLEQVAGIQRILQCHGSFATASCLICKYKVDCEAVRGDIFNQVVPRCPRCPADEPLAIMKPEIVFFGENLPEQFHRAMKYDKDEVDLLIVIGSSLKVRPVALIPSSIPHEVPQILINREPLPHLHFDVELLGDCDVIINELCHRLGGEYAKLCCNPVKLSEITEKPPRPQKELVHLSELPPTPLHISEDSSSPERTVPQDSSVIATLVDQATNNNVNDLEVSESSCVEEKPQEVQTSRNVENINVENPDFKAVGSSTADKNERTSVAETVRKCWPNRLAKEQISKRLEGNLSSSSCGSNSDSGTCQSPSLEEPLEDESEIEEFYNGLEDDTERPECAGGSGFGADGGDQEVVNEAIATRQELTDVNYPSDKS
modifications: left off: V5, end not stated, kept
With B2 the “deacetylase activity against Ac-p53” value [7] was “did not have any deacetylase activity”, the “deacetylase activity against native Ac-histone H3” value (native Ac-histone H3) was “did not have any deacetylase activity” and the “deacetylation of p53 in vivo” value (p53) was “WT Sirt1, but not ΔESA Sirt1, was able to deacetylate p53”. For the same molecule, the “suppression of p53 target gene expression” value [9] was “failed to suppress the expression of p53 target genes”, the “co-immunoprecipitation with Flag-p65” value (Flag-p65 (NF-κB)) was “did so very poorly” and the “binding to GST-Ac-p53” value (GST-Ac-p53) was “bound poorly to GST-Ac-p53 compared to full-length Sirt1”. The “interaction with Ac-H3” value (Ac-H3) was “significantly weakened the interaction” and the “interaction with Ac-H4” value (Ac-H4) was “significantly weakened the interaction”.

B3: GST-Sirtuin domain: GST fused to Sirtuin domain (a.a. 236-490) (protein)
chain: EDAVKLLQECKKIIVLTGAGVSVSCGIPDFRSRDGIYARLAVDFPDLPDPQAMFDIEYFRKDPRPFFKFAKEIYPGQFQPSLCHKFIALSDKEGKLLRNYTQNIDTLEQVAGIQRILQCHGSFATASCLICKYKVDCEAVRGDIFNQVVPRCPRCPADEPLAIMKPEIVFFGENLPEQFHRAMKYDKDEVDLLIVIGSSLKVRPVALIPSSIPHEVPQILINREPLPHLHFDVELLGDCDVIINELCHRLGGEYA
modifications: left off: GST, end not stated, kept
With B3 the “binding to immobilized GPDR-ESA peptide” value [10] was “bound to the GPDR-ESA peptide”.
